Results reported in ChEMBL document CHEMBL1152865, “Synthesis and antimycobacterial activities of novel 6-nitroquinolone-3-carboxylic acids” (Eur J Med Chem, 2009).
≈ marks a conversion by molar mass, not a printed value.

test system: Mycobacterium tuberculosis; experiment: Antibacterial activity against multidrug-resistant Mycobacterium tuberculosis by agar dilution method; format: functional
Method in brief: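 Agar dilution in Middlebrook 7H11 agar supplemented with OADC, following an approach similar to NCCLS guidance. MIC determined in duplicate.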

| Structure (SMILES) | MIC |
| --- | --- |
| O=C(O)c1cn(C2CC2)c2cc(N3CCC(N4CCCCC4)CC3)c([N+](=O)[O-])cc2c1=O | 0.43 µM (≈ 0.189 µg/mL) |
| CC(C)(C)NC(=O)C1c2ccccc2CCN1c1cc2c(cc1[N+](=O)[O-])c(=O)c(C(=O)O)cn2C1CC1 (stereo not given) | 1.55 µM (≈ 0.782 µg/mL) |
| O=C(O)c1cn(C2CC2)c2cc(N3CCC4(CC3)OCCO4)c([N+](=O)[O-])cc2c1=O | 1.88 µM (≈ 0.781 µg/mL) |
| CC(C)(C)n1cc(C(=O)O)c(=O)c2cc([N+](=O)[O-])c(N3CCN(Cc4ccc5c(c4)OCO5)CC3)cc21 | 1.53 µM (≈ 0.778 µg/mL) |
| NNC(=O)c1ccncc1 [ISONIAZID] | 45.6 µM (≈ 6.25 µg/mL) |
| COc1c(N2CCNC(C)C2)c(F)cc2c(=O)c(C(=O)O)cn(C3CC3)c12 (stereo not given) [GATIFLOXACIN] | 8.34 µM (≈ 3.13 µg/mL) |
| CCN(CC)C(=O)C1CCCN(c2cc3c(cc2[N+](=O)[O-])c(=O)c(C(=O)O)cn3C2CC2)C1 (stereo not given) | 3.42 µM (≈ 1.56 µg/mL) |
| CC1CN(c2cc3c(cc2[N+](=O)[O-])c(=O)c(C(=O)O)cn3C2CC2)CC(C)O1 (stereo not given) | 4.03 µM (≈ 1.56 µg/mL) |
| O=C(O)c1cn2c(n1)CN(c1cc3c(cc1[N+](=O)[O-])c(=O)c(C(=O)O)cn3C1CC1)CC2 | 0.43 µM (≈ 0.189 µg/mL) |
| CC1CN(c2cc3c(cc2[N+](=O)[O-])c(=O)c(C(=O)O)cn3-c2ccc(F)cc2)CC(C)O1 (stereo not given) | 1.77 µM (≈ 0.781 µg/mL) |
| Cc1onc(-c2c(F)cccc2F)c1C(=O)N1CCN(c2cc3c(cc2[N+](=O)[O-])c(=O)c(C(=O)O)cn3C2CC2)CC1 | 2.69 µM (≈ 1.56 µg/mL) |
| O=C(O)c1cn(-c2ccc(F)cc2)c2cc(N3CCN(C(=O)C4COc5ccccc5O4)CC3)c([N+](=O)[O-])cc2c1=O (stereo not given) | 0.68 µM (≈ 0.391 µg/mL) |
| O=C(O)c1cn(-c2ccc(F)cc2)c2cc(N3CCN(Cc4ccc5c(c4)OCO5)CC3)c([N+](=O)[O-])cc2c1=O | 0.71 µM (≈ 0.388 µg/mL) |
| O=C(O)c1cn(C2CC2)c2cc(N3CCN(C(=O)C4COc5ccccc5O4)CC3)c([N+](=O)[O-])cc2c1=O (stereo not given) | 6.01 µM (≈ 3.13 µg/mL) |
| O=C(O)c1cn(C2CC2)c2cc(N3CCN(Cc4ccc5c(c4)OCO5)CC3)c([N+](=O)[O-])cc2c1=O | 0.16 µM (≈ 0.0788 µg/mL) |
| O=C(O)c1cn(C2CC2)c2cc(N3CCN(C(=O)c4ccco4)CC3)c([N+](=O)[O-])cc2c1=O | 0.34 µM (≈ 0.154 µg/mL) |
| O=C(O)c1cn(C2CC2)c2cc(N3CCC(O)(c4ccc(Cl)cc4)CC3)c([N+](=O)[O-])cc2c1=O | 0.39 µM (≈ 0.189 µg/mL) |
| O=C(O)c1cn(C2CC2)c2cc(N3CCC(n4c(=O)[nH]c5cc(Cl)ccc54)CC3)c([N+](=O)[O-])cc2c1=O | 2.97 µM (≈ 1.56 µg/mL) |
| CN1CCN(c2cc3c(cc2[N+](=O)[O-])c(=O)c(C(=O)O)cn3C2CC2)CC1c1ccccc1 (stereo not given) | 0.2 µM (≈ 0.0897 µg/mL) |
| Cc1onc(-c2c(F)cccc2F)c1C(=O)N1CCN(c2cc3c(cc2[N+](=O)[O-])c(=O)c(C(=O)O)cn3C(C)(C)C)CC1 | 0.65 µM (≈ 0.387 µg/mL) |
